Screening results: PubChem, several laboratories
This is a sample that favours compounds with a hit; in the whole collection about 0.79% have one here.
p97 inhibitor = human p97 ATPase inhibition; P55072; inhibition, % at 8 µM; 220,000 compounds, 0.42% hits; recombinant p97 ATPase, Kinase-Glo ATP luminescence, 3 h; AID 1481; in the data active = inhibition above about 15%;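 also: 0% = DMSO vehicle and 100% = wells lacking enzyme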
G6PDH CS = counter-screen for G6PDH assay hits: L. mesenteroides G6PDH inhibition; Purified L. mesenteroides G6PDH, diaphorase/resazurin coupled fluorescence, 45 min; inhibition, % at 5 µM; 200,000 compounds, 0.12% hits; AID 1020; in the data active = inhibition above about 50%
TNAP inh no acc = blocks human TNAP activity with no phosphate acceptor present; purified TNAP, CDP-star luminescence, 30 min; 200,000 compounds, 0.26% hits; inhibition, % at 20 µM; AID 1012;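 active = tissue-nonspecific alkaline phosphatase inhibition above about 50% at 20 µM in the single-dose screen, limit read from the data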;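 also: 0% = DMSO negative control and 100% = EDTA positive control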
DTT redox prof = compounds producing H2O2 with reducing agent – biochemical, NIH compound library profiling, artefact control for MLSCN library redox annotation, primary screen; DTT-dependent redox cycling H2O2, phenol red/HRP absorbance; 100% = 100 µM peroxide control, 0% = buffer; activation, % at 10 µM; 200,000 compounds, 0.03% hits; AID 878;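 active = activation of at least 50% relative to the plate's high and low controls in the primary single-dose screen; inactive = activation below 50%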;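 also: compound incubated with DTT at 0.8 mM final as the reducing agent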
TNAP act hi DEA = TNAP (human) activation, high acceptor; P05186; purified TNAP, CDP-star luminescence, 1 M DEA, 30 min; active compounds read high; 0 = EDTA background, 1 = DMSO-only activity; activation factor at 20 µM; 200,000 tested, under 10 active; AID 1136;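 active = activation factor at least 2 at 20 µM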
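Dosing: 20 µM single point. System: human TNAP. Amount: TNAP 1/800 final. Incubation: 30 min, room temperature. Read-out: TNAP activation factor scaled between EDTA and DMSO control wells. Signal: luminescence from CDP-star hydrolysis. Medium: 1 M DEA, pH 9.8, Mg2+, Zn2+. Control set: EDTA negative control, DMSO positive control.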
TNAP inh hiacc = blocks human TNAP under high phosphate acceptor concentration; purified TNAP, CDP-star luminescence, 1 M DEA; 200,000 compounds, 0.03% hits; AID 1135; P05186; inhibition, % at 20 µM;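 active = over 50% inhibition of tissue-nonspecific alkaline phosphatase at 20 µM in the single-dose screen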;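 also: plate controls were DMSO wells for no effect and EDTA-quenched wells as full inhibition for full effect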
* = called active by the depositor; x = no result shown; ! = a repeat was not active.

SMILES	p97 inhibitor	G6PDH CS	TNAP inh no acc	DTT redox prof	TNAP act hi DEA	TNAP inh hiacc
NC(=S)c1cc2cc(Br)ccc2oc1=O	4	2	-127	0	0.9	12
Cn1c(N)c(C(=O)CSc2nc(N)cc(N)n2)c(=O)n(C)c1=O	4	-2	-8	-1	1	-3
Cc1cc[n+](C2=C([O-])c3ccccc3C(=O)/C2=N\S(=O)(=O)c2cccs2)cc1C	5	54*	16	2	0.9	8
Oc1ccc(-c2nc3ccc4ccccc4c3c3c2CCC3)cc1O	7	-27	50*	0	0.8	21
O=C(NNC(=O)c1cc2cc(Br)ccc2oc1=O)c1ccc(O)cc1	15*	-1	82*	-1	0.9	8
CCOc1cc(NC(=S)NCCc2ccccc2)c(OCC)cc1NC(C)=O	2	10	-4	0	1	-2
CCC(=O)NNc1nc2c(F)cc(F)cc2s1	16*	13	-150	-9	1	-5
O=C(CCSCCc1ccccn1)Nc1cccc([N+](=O)[O-])c1	4	0	-4	0	1	5
CC1CN(c2ccccc2)CCN1Cc1nc(Cc2ccccc2)no1 (stereo not drawn)	-2	4	-12	0	1.1	-6
O/N=C\c1ccccc1Oc1ccc(F)cc1	2	6	-4	0	1	-4
COc1ccc(OC)c(S(=O)(=O)Nc2cccnc2)c1	3	2	86*	0	0.3	75*
N#CC1=C(N)Oc2cc(N)ccc2C1c1cccnc1 (stereo not drawn)	7	1	-13	1	1	-2
COc1cccc(/C=N/NC(=O)c2cnccn2)c1	4	14	-2	0	1	-1
N#Cc1ccc(C(=O)CSc2n[nH]c(=O)n2Cc2ccco2)cc1	2	x	x	x	x	x
O=c1[nH]c2cc(Cl)ccc2n1-c1ccccc1	-1	3	69*	-1	0.9	14
COc1ccc(-c2nc3n(n2)C(=O)CC(c2ccco2)S3)cc1 (stereo not drawn)	3	-3	76*	1	1	0
COc1ccc(-c2[nH]ncc2CNCc2cc(C)n(C)n2)c(F)c1	2	8	68*	0	1.1	-7
CC(C)Cc1csc(NC(=O)c2ccc(Br)cc2)c1C(=O)O	0	x	x	x	x	x
Cc1cccc(N2CSC3=C(C#N)C(c4ccc(C)o4)CC(=O)N3C2)c1 (stereo not drawn)	17*	12	-6	1	1	-4
O=C1/C(=C/Nc2ccc3c(c2)OCO3)CCc2ccccc21	-8	53*	3	-1	0.9	13
Cc1[nH][nH]c(=O)c1C(c1c(C)[nH][nH]c1=O)c1cn(Cc2ccc(F)cc2)c2ccccc12	26*	26	-9	0	0.8	23
O=C(CN1CCN(Cc2ccccc2Cl)CC1)N/N=C/c1cccs1	3	x	x	x	x	x
COC(=O)c1ccccc1NC(=O)CSc1n[nH]c(-c2cccnc2)n1	8	11	69*	0	0.7	32
CCOC(=O)C1(Cc2ccccc2C)CCCN(Cc2cn(C)nc2C)C1 (stereo not drawn)	-2	18	-2	-1	1.1	-7
CCC(=O)OCCNc1cc(Sc2nc3ccccc3s2)c2nonc2c1[N+](=O)[O-]	1	21	1	1	1	0
SMILES	p97 inhibitor	G6PDH CS	TNAP inh no acc	DTT redox prof	TNAP act hi DEA	TNAP inh hiacc
O=C(c1ccc(COCC(F)(F)F)cc1)N1CCN(c2ccccn2)CC1	3	2	-6	0	1	-2
Cc1nc2ccc(NC(=S)NCCCO)cc2nc1C	4	56*	-8	8	1	1
NC(=O)[C@H](Cc1cc2ccccc2s1)NC(=O)[C@@H]1CC2(CC(c3cccc(NC(=O)[C@@H]4CCC(=O)N4)c3)=NO2)CN1C(=O)/C=C/Sc1ccccc1 (stereo partly drawn)	17*	14	-1	1	1.1	-6
CCOc1cc(/C=C2\SC(=S)N(NC(=O)c3cccnc3)C2=O)ccc1O	-7	9	49	-1	0.5	51*
CC1(C)CC(=O)C(CC(=O)Nc2cc(C(F)(F)F)ccc2Cl)C(=O)C1	4	3	52*	0	0.6	35
CCCCC(=O)N/N=C(C)/C=C/c1ccccc1F	0	1	0	0	1	3
Cc1ccc(-c2nc(SCC(=O)c3c(N)n(C)c(=O)n(C)c3=O)n[nH]2)cc1	6	-4	88*	0	0.9	8
CCN(CC)CCNC(=O)C1c2cc(OC)c(OC)cc2C(=O)N(C)C1c1cccs1 (stereo not drawn)	1	-1	-2	0	1	2
CC1CC(=O)C2=C(C1)Nc1nc3ccccc3n1C2c1cccnc1 (stereo not drawn)	-4	16	53*	0	1	-3
O=C(COC(=O)c1ccc2ccccc2n1)Nc1cccc(S(=O)(=O)NC2=NCCCCC2)c1	2	6	-51	-1	2*	-97
CC(NC(=O)C1CCCN(S(=O)(=O)c2cnc[nH]2)C1)c1ccccc1 (stereo not drawn)	18*	3	-15	-2	1.1	-5
O=C1C=C(Nc2ccccc2O)c2ccccc2C1=O	4	56*	20	11	0.8	17
CC(=O)NC1=NN(C(C)=O)C(C)(CCS(=O)(=O)c2ccc(Br)cc2)S1 (stereo not drawn)	-1	10	-2	0	1	-2
O=Cc1c(Cl)[nH]c(=O)n1-c1ccccc1	2	6	-11	-1	1	-4
COc1ccc(OC)c(C2CC(=O)N3CN(c4ccccc4)CSC3=C2C#N)c1 (stereo not drawn)	-4	10	-4	-1	1	0
CCOC(=O)c1cc(C(=O)OCC)c(=O)[nH]c1N1CCCCC1	7	0	-9	-2	1.1	-5
CN1CCN(NC(=S)NC(C)(C)CC(C)(C)C)CC1	-1	-2	-4	0	1	-4
CNC(=O)c1sc(-c2ccccn2)nc1C	-2	4	-12	0	1	-3
COc1ccc(NC(=O)c2ccsc2NC(C)=O)cc1	0	-4	-11	-1	1	2
COc1ccc(/C=C2\SC(=S)N(C(Cc3ccccc3)C(=O)O)C2=O)cc1 (stereo not drawn)	-2	0	1	0	0.9	7
Cc1nc2ccccc2c2c(N)c3ccccc3n12	-1	4	-4	-4	1	3
CC(C)Oc1ccc(/C=N/NC(=O)C(CSCc2ccccc2)NC(=O)c2ccc([N+](=O)[O-])cc2)cc1 (stereo not drawn)	0	2	-7	0	1	-3
O=C(N/N=C/c1ccc(O)cc1)c1cc(-c2ccc3c(c2)OCO3)n[nH]1	8	-27	91*	0	1	1
O=C(O)CCCNC(=O)Nc1ccccc1	3	18	-14	1	1	-5
CCOC(=O)C1CCN(C(=O)c2c(C)oc3c2C(=O)c2ccccc2C3=O)CC1	6	60*	-2	0	1	1
CCC(=O)Nc1ccc(F)c(Cl)c1	4	22	-6	-3	1	0
CCN(CC)S(=O)(=O)c1cc(NC(=O)[C@@H](NC(N)=O)C(C)C)ccc1C	-1	0	-8	0	1	-1
CC(=O)N1CCN(C2=Nc3cccc4cccc2c34)CC1	4	56*	-4	-1	1	0
